Laboratory results from ChEMBL document CHEMBL1154942, “Design, synthesis and evaluation of carbamate-modified (-)-N(1)-phenethylnorphysostigmine derivatives as selective butyrylcholinesterase inhibitors” (Bioorg Med Chem Lett, 2010).

Key:
Cholinesterase = Cholinesterase (Mus musculus, UniProt Q03311); test: Inhibition of mouse serum BChE after 1 hr by modified Ellman's colorimetric method
Summary of the method: (§1)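 Enzyme from mouse serum extract. Compounds preincubated with enzyme 1 h at 37 °C, then butyrylthiocholine plus DTNB added. Absorbance read at 415 nm at 2 min intervals. Activity expressed as percent of DMSO solvent control. Seven concentrations tested. IC50 from nonlinear regression of sigmoidal dose–response, accepted only if r² ≥ 0.95. Mean of at least four independent measurements.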

Acetylcholinesterase = target: T1, Acetylcholinesterase (Mus musculus, UniProt P21836); test: Inhibition of mouse brain AChE after 1 hr by modified Ellman's colorimetric method
T1 sequence (P21836 whole entry): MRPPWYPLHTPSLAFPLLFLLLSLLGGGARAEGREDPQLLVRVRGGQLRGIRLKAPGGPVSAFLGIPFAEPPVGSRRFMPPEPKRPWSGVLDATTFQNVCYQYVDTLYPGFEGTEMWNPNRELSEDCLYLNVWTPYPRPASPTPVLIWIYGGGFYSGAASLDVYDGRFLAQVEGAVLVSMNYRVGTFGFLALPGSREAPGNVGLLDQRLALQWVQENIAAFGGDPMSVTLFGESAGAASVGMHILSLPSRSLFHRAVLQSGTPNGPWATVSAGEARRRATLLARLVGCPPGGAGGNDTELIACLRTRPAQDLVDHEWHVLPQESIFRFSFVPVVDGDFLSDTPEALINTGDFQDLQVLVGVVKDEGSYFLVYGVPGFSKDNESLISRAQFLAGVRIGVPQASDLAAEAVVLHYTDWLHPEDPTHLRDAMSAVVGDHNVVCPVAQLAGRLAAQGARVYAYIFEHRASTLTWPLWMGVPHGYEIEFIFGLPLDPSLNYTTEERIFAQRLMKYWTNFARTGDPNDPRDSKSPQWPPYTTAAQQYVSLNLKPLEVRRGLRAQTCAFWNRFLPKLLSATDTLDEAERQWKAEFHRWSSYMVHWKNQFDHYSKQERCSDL
Summary of the method: as §1, with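 “brain” for “serum”, “acetylthiocholine” for “butyrylthiocholine”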

Sequence of Cholinesterase (Q03311 whole entry): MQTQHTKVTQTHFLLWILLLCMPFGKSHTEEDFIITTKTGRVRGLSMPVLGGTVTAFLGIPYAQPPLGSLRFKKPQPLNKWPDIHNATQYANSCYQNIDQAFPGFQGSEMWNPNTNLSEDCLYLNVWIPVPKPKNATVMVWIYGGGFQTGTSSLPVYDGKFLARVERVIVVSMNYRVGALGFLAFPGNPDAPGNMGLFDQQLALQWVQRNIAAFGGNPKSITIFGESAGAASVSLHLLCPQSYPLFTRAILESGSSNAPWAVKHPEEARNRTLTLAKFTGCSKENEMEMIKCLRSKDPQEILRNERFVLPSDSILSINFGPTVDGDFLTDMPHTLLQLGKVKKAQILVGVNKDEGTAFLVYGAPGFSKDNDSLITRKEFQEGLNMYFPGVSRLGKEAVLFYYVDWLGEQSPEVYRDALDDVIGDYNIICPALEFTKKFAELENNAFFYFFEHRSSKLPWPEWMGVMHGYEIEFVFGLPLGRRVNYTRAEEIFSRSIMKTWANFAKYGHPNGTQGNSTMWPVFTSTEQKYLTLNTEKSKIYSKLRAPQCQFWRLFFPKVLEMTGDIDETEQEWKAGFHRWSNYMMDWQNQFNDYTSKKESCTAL

Row | SMILES | IC50 (Cholinesterase) [nM] | IC50 (Acetylcholinesterase) [nM]
1 | CN(C)c1ccc(NC(=O)Oc2ccc3c(c2)[C@]2(C)CCN(CCc4ccccc4)[C@@H]2N3C)cc1 | 79 | > 100000
2 | COc1ccc(NC(=O)Oc2ccc3c(c2)[C@]2(C)CCN(CCc4ccccc4)[C@@H]2N3C)cc1OC | 97 | 11000
3 | CCCCc1ccc(NC(=O)Oc2ccc3c(c2)[C@]2(C)CCN(CCc4ccccc4)[C@@H]2N3C)cc1 | 980 | 48000
4 | CNC(=O)Oc1ccc2c(c1)[C@]1(C)CCN(C)[C@@H]1N2C [PHYSOSTIGMINE] | 280 | 40
5 | CC(=O)c1ccc(NC(=O)Oc2ccc3c(c2)[C@]2(C)CCN(CCc4ccccc4)[C@@H]2N3C)cc1 | 5900 | > 100000
6 | CN1c2ccc(OC(=O)Nc3ccc4ccccc4c3)cc2[C@]2(C)CCN(CCc3ccccc3)[C@H]12 | 580 | 44000
7 | CNC(=O)Oc1ccc2c(c1)[C@]1(C)CCN(CCc3ccccc3)[C@@H]1N2C | 10 | 170
8 | CN1c2ccc(OC(=O)Nc3ccc([N+](=O)[O-])cc3)cc2[C@]2(C)CCN(CCc3ccccc3)[C@H]12 | 6700 | > 100000
9 | CN1c2ccc(OC(=O)Nc3ccc(Cl)cc3)cc2[C@]2(C)CCN(CCc3ccccc3)[C@H]12 | 370 | > 100000
10 | CN1c2ccc(OC(=O)NCCc3ccccc3)cc2[C@]2(C)CCN(CCc3ccccc3)[C@H]12 | 16 | 450
11 | COc1ccc(NC(=O)Oc2ccc3c(c2)[C@]2(C)CCN(CCc4ccccc4)[C@@H]2N3C)cc1 | 83 | 33000
12 | CN1c2ccc(OC(=O)NC3CCCCC3)cc2[C@]2(C)CCN(CCc3ccccc3)[C@H]12 | 22 | 5600
13 | CN1c2ccc(OC(=O)Nc3ccc(C(C)(C)C)cc3)cc2[C@]2(C)CCN(CCc3ccccc3)[C@H]12 | 430 | 15000
14 | CN1c2ccc(OC(=O)NCC3CCCCC3)cc2[C@]2(C)CCN(CCc3ccccc3)[C@H]12 | 1.8 | 2500
15 | CN1c2ccc(OC(=O)NCc3ccccc3)cc2[C@]2(C)CCN(CCc3ccccc3)[C@H]12 | 6.6 | 180
16 | CCCCCCNC(=O)Oc1ccc2c(c1)[C@]1(C)CCN(CCc3ccccc3)[C@@H]1N2C | 14 | 970
17 | CN1c2ccc(OC(=O)Nc3ccc(-c4ccccc4)cc3)cc2[C@]2(C)CCN(CCc3ccccc3)[C@H]12 | 1100 | > 100000
18 | CN1c2ccc(OC(=O)Nc3ccccc3)cc2[C@]2(C)CCN(CCc3ccccc3)[C@H]12 | 340 | 1600
19 | CN1c2ccc(OC(=O)Nc3ccc(Oc4ccccc4)cc3)cc2[C@]2(C)CCN(CCc3ccccc3)[C@H]12 | 2000 | > 100000
20 | CCCCCCOc1ccc(NC(=O)Oc2ccc3c(c2)[C@]2(C)CCN(CCc4ccccc4)[C@@H]2N3C)cc1 | 1400 | > 100000
21 | CC(C)c1ccc(NC(=O)Oc2ccc3c(c2)[C@]2(C)CCN(CCc4ccccc4)[C@@H]2N3C)cc1 [PHENETHYLCYMSERINE] | 540 | > 100000
22 | CN1c2ccc(OC(=O)Nc3ccc4c(c3)OCO4)cc2[C@]2(C)CCN(CCc3ccccc3)[C@H]12 | 100 | 1900
